Assay results published in ChEMBL document CHEMBL5712079, “The H3K27me3-demethylase KDM6A is suppressed in breast cancer stem-like cells, and enables the resolution of bivalency during the mesenchymal-epithelial transition” (Oncotarget, 2017).
The source made the active and inactive calls.

Tests used:
Assay type in all cases: cell-based
[1] = target: Lysine-specific demethylase 6A (Homo sapiens) (UniProt O15550); experiment: Inhibition of KDM6A in human MCF-10A cell assessed as vimentin expression at 50 nM by immunostaining analysis
Lysine-specific demethylase 6A (Homo sapiens), sequence (O15550 whole entry): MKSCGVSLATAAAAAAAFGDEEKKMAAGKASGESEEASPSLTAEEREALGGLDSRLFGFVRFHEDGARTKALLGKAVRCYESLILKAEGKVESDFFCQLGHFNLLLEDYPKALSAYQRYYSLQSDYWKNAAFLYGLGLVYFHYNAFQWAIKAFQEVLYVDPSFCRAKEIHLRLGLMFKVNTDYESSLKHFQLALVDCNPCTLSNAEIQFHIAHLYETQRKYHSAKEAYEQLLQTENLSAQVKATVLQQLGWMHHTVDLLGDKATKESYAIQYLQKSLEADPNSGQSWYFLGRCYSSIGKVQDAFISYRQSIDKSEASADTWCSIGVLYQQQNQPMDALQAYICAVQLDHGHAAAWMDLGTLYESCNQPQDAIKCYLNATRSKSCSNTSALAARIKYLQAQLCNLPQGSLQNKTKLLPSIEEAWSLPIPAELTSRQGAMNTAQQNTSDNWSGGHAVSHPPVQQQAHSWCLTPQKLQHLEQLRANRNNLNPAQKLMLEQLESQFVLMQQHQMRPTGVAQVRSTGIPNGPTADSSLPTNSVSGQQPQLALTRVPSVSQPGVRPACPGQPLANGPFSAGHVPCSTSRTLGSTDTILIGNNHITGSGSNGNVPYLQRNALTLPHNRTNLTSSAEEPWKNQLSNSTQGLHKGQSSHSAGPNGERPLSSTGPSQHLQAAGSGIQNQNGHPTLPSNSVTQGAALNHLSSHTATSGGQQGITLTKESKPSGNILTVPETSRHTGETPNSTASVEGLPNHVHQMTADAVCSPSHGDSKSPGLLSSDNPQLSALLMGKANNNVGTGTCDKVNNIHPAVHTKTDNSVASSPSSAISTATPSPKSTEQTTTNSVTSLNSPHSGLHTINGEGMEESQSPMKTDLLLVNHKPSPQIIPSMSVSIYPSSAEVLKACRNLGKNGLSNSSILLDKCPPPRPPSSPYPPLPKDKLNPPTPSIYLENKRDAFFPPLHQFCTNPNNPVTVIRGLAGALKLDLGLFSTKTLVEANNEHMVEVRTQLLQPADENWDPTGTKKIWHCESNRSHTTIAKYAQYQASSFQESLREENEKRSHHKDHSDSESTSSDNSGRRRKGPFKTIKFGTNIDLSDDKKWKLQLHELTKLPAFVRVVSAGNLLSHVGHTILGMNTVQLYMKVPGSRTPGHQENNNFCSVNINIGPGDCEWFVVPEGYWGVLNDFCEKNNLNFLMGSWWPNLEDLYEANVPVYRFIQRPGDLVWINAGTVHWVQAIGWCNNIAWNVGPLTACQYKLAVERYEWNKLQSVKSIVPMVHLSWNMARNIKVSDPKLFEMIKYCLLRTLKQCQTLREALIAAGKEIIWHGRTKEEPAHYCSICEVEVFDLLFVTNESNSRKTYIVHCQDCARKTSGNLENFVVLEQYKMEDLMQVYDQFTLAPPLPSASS
In short: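 MCF10A cells received TGFB (2.5 ng/ml; vehicle was 4 mM HCl with 0.1% BSA) to induce EMT, then TGFB was withdrawn in the presence of compound (50 nM) or DMSO. Cells were fixed and immunostained for vimentin and imaged by inverted fluorescence microscopy.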

[2] = target: Lysine-specific demethylase 6A (Homo sapiens) (UniProt O15550); experiment: Inhibition of KDM6A in human MCF-10A cell assessed as CCNA1 gene expression at 50 nM by qRT-PCR analysis
In short: (§1)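 MCF10A monolayers were exposed to TGFB at 2.5 ng/ml for 6 days to induce EMT, then cultured without TGFB for 10 days (MET) with compound at 50 nM or DMSO vehicle. Vehicle-only and TGFB-only arms served as references. RNA was analysed by qRT-PCR, normalised to GAPDH by 2^-ΔΔCt, and run in triplicate (mean ± SD). Significance was by unpaired t-tests with Holm-Sidak correction.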

[3] = target: Lysine-specific demethylase 6A (Homo sapiens) (UniProt O15550); experiment: Inhibition of KDM6A in human MCF-10A cell assessed as COBLL1 gene expression at 50 nM by qRT-PCR analysis; in short: as §1
[4] = target: Lysine-specific demethylase 6A (Homo sapiens) (UniProt O15550); experiment: Inhibition of KDM6A in human MCF-10A cell assessed as FZD8 gene expression at 50 nM by qRT-PCR analysis; in short: as §1
[5] = target: Lysine-specific demethylase 6A (Homo sapiens) (UniProt O15550); experiment: Inhibition of KDM6A in human MCF-10A cell assessed as MAP3K9 gene expression at 50 nM by qRT-PCR analysis; in short: as §1
[6] = target: Lysine-specific demethylase 6A (Homo sapiens) (UniProt O15550); experiment: Inhibition of KDM6A in human MCF-10A cell assessed as FAM117A gene expression at 50 nM by qRT-PCR analysis; in short: as §1
[7] = target: Lysine-specific demethylase 6A (Homo sapiens) (UniProt O15550); experiment: Inhibition of KDM6A in human MCF-10A cell assessed as PKP2 gene expression at 50 nM by qRT-PCR analysis; in short: as §1
[8] = target: Lysine-specific demethylase 6A (Homo sapiens) (UniProt O15550); experiment: Inhibition of KDM6A in human MCF-10A cell assessed as FAM60A gene expression at 50 nM by qRT-PCR analysis; in short: as §1
[9] = target: Lysine-specific demethylase 6A (Homo sapiens) (UniProt O15550); experiment: Inhibition of KDM6A in human MCF-10A cell assessed as C60ORF14 gene expression at 50 nM by qRT-PCR analysis; in short: as §1
[10] = target: Lysine-specific demethylase 6A (Homo sapiens) (UniProt O15550); experiment: Inhibition of KDM6A in human MCF-10A cell assessed as ZNF232 gene expression at 50 nM by qRT-PCR analysis; in short: as §1
[11] = target: Lysine-specific demethylase 6A (Homo sapiens) (UniProt O15550); experiment: Inhibition of KDM6A in human MCF-10A cell assessed as PUS3 gene expression at 50 nM by qRT-PCR analysis; in short: as §1
[12] = target: Lysine-specific demethylase 6A (Homo sapiens) (UniProt O15550); experiment: Inhibition of KDM6A in human MCF-10A cell assessed as H2AFY2 gene expression at 50 nM by qRT-PCR analysis; in short: as §1
[13] = target: Lysine-specific demethylase 6A (Homo sapiens) (UniProt O15550); experiment: Inhibition of KDM6A in human MCF-10A cell assessed as CBX4 gene expression at 50 nM by qRT-PCR analysis; in short: as §1
[14] = target: Lysine-specific demethylase 6A (Homo sapiens) (UniProt O15550); experiment: Inhibition of KDM6A in human MCF-10A cell assessed as THOC6 gene expression at 50 nM by qRT-PCR analysis; in short: as §1
[15] = target: Lysine-specific demethylase 6A (Homo sapiens) (UniProt O15550); experiment: Inhibition of KDM6A in human MCF-10A cell assessed as LRRC8D gene expression at 50 nM by qRT-PCR analysis; in short: as §1
[16] = target: Lysine-specific demethylase 6A (Homo sapiens) (UniProt O15550); experiment: Inhibition of KDM6A in human MCF-10A cell assessed as CDK4 gene expression at 50 nM by qRT-PCR analysis; in short: as §1
[17] = target: Lysine-specific demethylase 6A (Homo sapiens) (UniProt O15550); experiment: Inhibition of KDM6A in human MCF-10A cell assessed as ILKAP gene expression at 50 nM by qRT-PCR analysis; in short: as §1
[18] = target: Lysine-specific demethylase 6A (Homo sapiens) (UniProt O15550); experiment: Inhibition of KDM6A in human MCF-10A cell assessed as MED30 gene expression at 50 nM by qRT-PCR analysis; in short: as §1

Measured: inhibition

CCOC(=O)CCNc1cc(N2CCc3ccccc3CC2)nc(-c2ccccn2)n1
active: [1] | [2] | [3] | [4] | [5] | [6] | [7] | [8] | [9] | [10] | [11] | [12] | [13] | [14] | [15] | [16] | [17] | [18]
